PTEN del growth: growth suppressors of cells with PTEN tumor suppressor deletion; HCT116 PTEN-null viability, CellTiter-Glo, 60 h; active compounds read low; viability, % at 10 µM; actives 1.2% (n = 140,000);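 active means viability at or below a set limit, 4 SD under the median of all tested compounds, cut at about 3.7% in these data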;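 further: PTEN knockout HCT116 line with beta catenin targeted HCT116 as companion control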
Lung fibro prol: blocks proliferation of human lung fibroblasts | LL 47 human lung fibroblast viability, ATP luminescence; active compounds read low | viability, % at 10 µM | actives 1.1% (n = 85,000) | AID 719;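 active means viability at or below 50% in the single dose screen; inactive means viability above 50%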;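 further: compound exposure lasted 72 h before the ATP readout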
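Material: human lung fibroblast line LL 47, low passage; Evaluation: viability percentage against median untreated-cell control; Buffer or medium: 15% FBS in IMEM; Incubation: 72 h compound exposure at 37 °C after overnight plating; Dosing: 0.1% DMSO in all compound wells; Measured by: CellTiter-Glo luminescence.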
HUVEC inhibit: human endothelial cell proliferation inhibition; viability, % at 10 µM (by protocol); AID 648; HUVEC proliferation, CellTiter-Glo luminescence, 72 h; active compounds read low; actives 1.1% (n = 86,000);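 active means viability at or below 30%; inactive means viability above 30%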
bCat KO growth: beta-catenin-lacking colon tumor cell growth suppression; HCT116 beta-catenin knockout viability, CellTiter-Glo, 60 h; active compounds read low; viability, % at 10 µM; actives 1.5% (n = 140,000);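 active means viability at or under a set limit, the compound median less 4 SD, cut at about 6% in these data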
H69AR inhibit: growth inhibitors of human H69AR lung tumor cells; H69AR lung tumor viability, ATP luminescence, 72 h; active compounds read low; viability, % at 10 µM; actives 6% (n = 85,000); AID 598;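 active means viability at or below 40%; inactive means viability above 40%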;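 further: multidrug resistant small cell line overexpressing MRP-1 efflux transporter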
A number is an active result; n = inactive; x = not tested or not shown. The entries come from a sample that favours hits as a whole.

SMILES	PTEN del growth	Lung fibro prol	HUVEC inhibit	bCat KO growth	H69AR inhibit
Cc1ccc(S(=O)(=O)/C=C/c2ccccc2)cc1	n	x	x	n	x
C/C=C/CSc1nc2c(c(=O)[nH]c(=O)n2C)n1Cc1ccc(C)cc1	n	n	n	n	18.4
CC(=O)Nc1nonc1NC(=O)c1ccc(C(C)(C)C)cc1	n	n	n	n	n
O=C1CC(N(CCc2ccccc2)C(=S)Nc2ccccc2)C(=O)N1c1ccc(Br)cc1 (stereo not drawn)	2.8	x	x	1.9	x
COc1ccccc1NC(=O)COc1ccc(/C=N/NC(=O)CSCc2ccc(Cl)cc2)cc1	2.2	x	x	3.2	x
O=C(NC(=S)NCCCN1CCOCC1)c1ccc([N+](=O)[O-])cc1	n	x	x	n	x
Cc1cc(C)cc(OCC(=O)N2N=C(c3cccnc3)CC2(O)C(F)(F)F)c1 (stereo not drawn)	n	x	x	n	x
CCc1n[nH]c(=S)n1/N=C/c1cc(Br)c(OC)cc1OC	n	x	x	n	x
CSCCC(NC(=O)c1cccc([N+](=O)[O-])c1)C(=O)O (stereo not drawn)	n	x	x	n	x
COc1ccc(/C=C/C(=O)O)cc1OC	n	x	x	n	x
Nc1c(C(=O)NCCN2CCOCC2)c2nc3ccccc3nc2n1-c1ccccc1	n	n	n	n	36
Cc1ccc(-c2nc3ccccc3s2)cc1NC(=S)NC(=O)/C=C/c1ccco1	n	x	x	n	x
O=C(Nc1cccc(-c2nnc(-c3ccccc3)o2)c1)C1CCCCC1	n	n	n	n	19
CCOC(=O)C(C(=O)OCC)C(Nc1cccc(Br)c1)c1ccccc1 (stereo not drawn)	1.6	x	x	3.5	x
Cc1cc(C)c(C(=O)c2ccc(C(=O)N(C(C)C)C(C)C)cc2)c(C)c1	n	n	n	n	24
CC(=O)c1ccc(NC2=C(N3CCOCC3)C(=O)c3ccccc3C2=O)cc1	n	x	x	n	x
COC(=O)c1ccc(/C=C/C(=O)c2ccc(OC)cc2)cc1	n	x	x	n	x
Cc1[nH]nc2c1C(c1ccc(-c3ccc(Cl)cc3)o1)C(C#N)=C(N)O2 (stereo not drawn)	0.7	x	x	1.3	x
CC1=C(C(=O)OCC(C)C)C(c2ccsc2)C2=C(CCCC2=O)N1 (stereo not drawn)	n	x	x	n	x
COc1cc2c(cc1OC)C(c1ccc(-c3ccccc3Cl)o1)=NCC2	n	n	n	n	30
c1ccc(Nc2nc(-c3ccccn3)cs2)cc1	n	n	n	n	37.3
CCOC(=O)c1cnc(SCc2nc(N)nc(Nc3ccccc3)n2)nc1N	n	n	n	n	32
Cc1cnc(NC(=O)CSc2nnc(Cc3ccccc3)n2C)s1	n	n	n	n	n
COc1ccc(C(=O)Oc2c(CN3CCOCC3)cc(Cl)c3cccnc23)cc1OC	x	7.2	n	x	1.5
O=C(Nc1nnc(-c2ccccc2)s1)c1cc(S(=O)(=O)N2CCOCC2)c(Cl)cc1Cl	n	n	n	n	10.0
SMILES	PTEN del growth	Lung fibro prol	HUVEC inhibit	bCat KO growth	H69AR inhibit
COc1ccc2[nH]c(C)c(CCN(Cc3cccs3)C(=S)Nc3ccccc3)c2c1	n	n	n	n	n
CC(C)CNC(=S)N(Cc1ccco1)Cc1cc2cc3c(cc2[nH]c1=O)OCCO3	n	x	x	n	x
CN(C)c1ccc(/C=N/NC(=O)CN2CCN(c3ccc(F)cc3)CC2)cc1	n	x	x	n	x
O=C(Nc1nnc(-c2ccc3c(c2)OCCO3)o1)c1ccc(Cc2ccccc2)cc1	n	n	9.6	n	37.0
COc1ccc(NC(=O)CSc2ncnc3c2sc2ccccc23)c(OC)c1	2.2	x	x	2.2	x
O=C(NC1CCCCC1)c1sc(=S)n2c1[nH]c(=O)c1ccccc12	n	n	n	n	n
CC(C)(C)C(=O)Nc1nnc(SCC(=O)NCc2ccco2)s1	n	x	x	n	x
COc1ccc(CC(=O)NNc2ncnc3c2cnn3-c2ccc(C)cc2)cc1OC	n	x	x	n	x
C#C[C@]1(O)CC[C@H]2[C@@H]3CCC4=C(CCC(=O)C4)[C@H]3CC[C@@]21C	n	x	x	n	x
CCOC(=O)c1cnc(-n2nc(C)cc2C)nc1NNc1nc(-c2ccccc2)cc(-c2ccccc2)n1	n	x	x	4.5	x
COc1ccc(-c2[nH]c(-c3ccccc3)nc2SCC(=O)NCc2ccco2)cc1OC	n	n	n	n	n
O=Cc1ccccc1Oc1ccccc1	n	x	x	n	x
O=C(Oc1cccc2cccnc12)c1ccco1	1.8	5.2	n	3.0	1.5
Cn1c(C(=O)NCCCN2CCN(c3ccccc3F)CC2)cc2c(=O)n(C)c3ccccc3c21	n	43	n	1.7	28
COc1cccc(N2CCN(Cc3coc4c(Cl)cc(Cl)cc4c3=O)CC2)c1	x	n	n	x	n
Cc1cc(NC(c2ccc(Cl)cc2)c2ccc3cccnc3c2O)no1 (stereo not drawn)	n	8.1	10.7	4.3	n
Cc1cccn2c(=O)c3cc(C(=O)NCc4ccco4)c(=N)n(CCc4ccccc4)c3nc12	x	n	n	x	31
CCN(CC)S(=O)(=O)c1ccc(NC2CCCc3ccccc32)nc1 (stereo not drawn)	0.5	n	n	0.6	n
COc1ccc(-c2nc3ccccc3c(=O)n2NC(=O)c2cccnc2Cl)cc1OC	n	x	x	n	x
Cc1cc(C(=O)Nc2cc(C)n(Cc3ccc(Cl)cc3)n2)no1	n	n	n	n	n
COc1ccc(CCNC(=O)c2cnn(-c3ccc(C)c(C)c3)c2NC(=O)c2ccco2)cc1OC	n	n	n	n	n
Cc1cccc(C)c1NC(=O)CNC(=O)CCC(=O)c1cccs1	n	x	x	n	x
Cc1cccc(NC(=S)c2nc3ccccc3s2)c1	n	x	x	n	x
COc1cccc(NC(=O)CSc2nc3c(oc4ccccc43)c(=O)[nH]2)c1	n	x	x	n	x
COc1cccc(NC(=O)CSc2ncnc3c2cnn3Cc2ccccc2)c1	n	n	n	n	n
SMILES	PTEN del growth	Lung fibro prol	HUVEC inhibit	bCat KO growth	H69AR inhibit
O=C(NC1CCCCC1)Sc1ccc(Cl)cc1	n	n	n	n	36.0
O=C(O)CCc1nc2cccnc2n1Cc1ccccc1	n	n	n	n	n
O=C1c2ccccc2C(=O)C12OC2c1ccc(Cl)cc1Cl (stereo not drawn)	1.7	x	x	2.6	x
COc1cc(C(Nc2ccccn2)c2ccc3ccc(C)nc3c2O)cc(OC)c1O (stereo not drawn)	2.5	38.3	13.9	2.9	0.3
Brc1ccccc1-c1nnc2sc(-c3ccc4c(c3)OCCO4)nn12	n	n	n	n	16.5
COc1ccc(C(=O)/C=C/c2ccc(OC)c(O)c2)c(F)c1	n	x	x	5.6	x
COc1ccc(C(=O)N/C(N)=N/c2nc3ccccc3o2)cc1	x	n	n	n	19
O=C1C(C2=C(O)c3ccccc3C2=O)=Nc2ccccc21	2.8	x	x	n	x
O=C(c1ccccc1)c1coc2ccc(O)c(Cl)c12	n	n	n	n	n
CCCCS(=O)(=O)/C=C\C=C/S(=O)(=O)CCCC	2.0	2.5	49.2	1.7	1.0
Cn1c(SC2=CS(=O)(=O)c3ccccc32)nc2ccccc21	1.4	2.2	n	2.5	0.6

Screening data: PubChem BioAssay, SRMLSC
